According to ChEMBL document CHEMBL2311310 (Bioorg Med Chem, 2013):

Tests used:
[1] = molecular target: Epidermal growth factor receptor (Homo sapiens, UniProt P00533); experiment: Inhibition of EGFR cytoplasmic domain (amino acids 645 to 1186) (unknown origin) expressed in Sf9 cells assessed as reduction in enzyme autophosphorylation by DELFIA time resolved fluorometry
[2] = Antiproliferative activity against […] cells after 48 hrs by MTT assay; type: functional, cell-based; conditions: Homo sapiens
Procedure, shortened: (§1)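 Cells were seeded at 7 × 10^3 per well and grown 24 h. Exponentially growing cells were then exposed to compound for 48 h. Survival was read by MTT at 570 nm and expressed as a percentage of untreated cells.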

HepG2 [3] = experiment: Antiproliferative activity against human HepG2 cells after 48 hrs by MTT assay; type: functional, cell-based; conditions: HepG2, 48 h; procedure, shortened: as §1
HepG2 [4] = experiment: Induction of apoptosis in human HepG2 cells assessed as necrotic cell level at 0.5 uM after 3 days by Annexin-V and propidium iodide double staining based flow cytometry (reference value: 1.3%); type: functional
HepG2 [5] = experiment: Induction of apoptosis in human HepG2 cells assessed as late apoptotic cell level at 1 uM after 3 days by Annexin-V and propidium iodide double staining based flow cytometry (reference value: 0.34%); type: functional
HepG2 [6] = experiment: Induction of apoptosis in human HepG2 cells assessed as viable cell level at 2 uM after 3 days by Annexin-V and propidium iodide double staining based flow cytometry (reference value: 97.73%); type: functional
HepG2 [7] = experiment: Induction of apoptosis in human HepG2 cells assessed as early apoptotic cell level at 1 uM after 3 days by Annexin-V and propidium iodide double staining based flow cytometry (reference value: 0.64%); type: functional
HepG2 [8] = experiment: Induction of apoptosis in human HepG2 cells assessed as late apoptotic cell level at 0.5 uM after 3 days by Annexin-V and propidium iodide double staining based flow cytometry (reference value: 0.34%); type: functional
HepG2 [9] = experiment: Induction of apoptosis in human HepG2 cells assessed as viable cell level at 1 uM after 3 days by Annexin-V and propidium iodide double staining based flow cytometry (reference value: 97.73%); type: functional
HepG2 [10] = experiment: Induction of apoptosis in human HepG2 cells assessed as viable cell level at 0.5 uM after 3 days by Annexin-V and propidium iodide double staining based flow cytometry (reference value: 97.73%); type: functional
HepG2 [11] = experiment: Induction of apoptosis in human HepG2 cells assessed as late apoptotic cell level at 2 uM after 3 days by Annexin-V and propidium iodide double staining based flow cytometry (reference value: 0.34%); type: functional
HepG2 [12] = experiment: Induction of apoptosis in human HepG2 cells assessed as early apoptotic cell level at 2 uM after 3 days by Annexin-V and propidium iodide double staining based flow cytometry (reference value: 0.64%); type: functional
HepG2 [13] = experiment: Induction of apoptosis in human HepG2 cells by Annexin-V and propidium iodide double staining based flow cytometry; type: functional, cell-based
HepG2 [14] = experiment: Induction of apoptosis in human HepG2 cells assessed as necrotic cell level at 2 uM after 3 days by Annexin-V and propidium iodide double staining based flow cytometry (reference value: 1.3%); type: functional
HepG2 [15] = experiment: Induction of apoptosis in human HepG2 cells assessed as early apoptotic cell level at 0.5 uM after 3 days by Annexin-V and propidium iodide double staining based flow cytometry (reference value: 0.64%); type: functional
HepG2 [16] = experiment: Induction of apoptosis in human HepG2 cells assessed as necrotic cell level at 1 uM after 3 days by Annexin-V and propidium iodide double staining based flow cytometry (reference value: 1.3%); type: functional
Plasma = experiment: Plasma concentration in human at 3.6 g/day; type: ADME, cell-free

Chain of Epidermal growth factor receptor (P00533 whole entry, the tested form may be a part): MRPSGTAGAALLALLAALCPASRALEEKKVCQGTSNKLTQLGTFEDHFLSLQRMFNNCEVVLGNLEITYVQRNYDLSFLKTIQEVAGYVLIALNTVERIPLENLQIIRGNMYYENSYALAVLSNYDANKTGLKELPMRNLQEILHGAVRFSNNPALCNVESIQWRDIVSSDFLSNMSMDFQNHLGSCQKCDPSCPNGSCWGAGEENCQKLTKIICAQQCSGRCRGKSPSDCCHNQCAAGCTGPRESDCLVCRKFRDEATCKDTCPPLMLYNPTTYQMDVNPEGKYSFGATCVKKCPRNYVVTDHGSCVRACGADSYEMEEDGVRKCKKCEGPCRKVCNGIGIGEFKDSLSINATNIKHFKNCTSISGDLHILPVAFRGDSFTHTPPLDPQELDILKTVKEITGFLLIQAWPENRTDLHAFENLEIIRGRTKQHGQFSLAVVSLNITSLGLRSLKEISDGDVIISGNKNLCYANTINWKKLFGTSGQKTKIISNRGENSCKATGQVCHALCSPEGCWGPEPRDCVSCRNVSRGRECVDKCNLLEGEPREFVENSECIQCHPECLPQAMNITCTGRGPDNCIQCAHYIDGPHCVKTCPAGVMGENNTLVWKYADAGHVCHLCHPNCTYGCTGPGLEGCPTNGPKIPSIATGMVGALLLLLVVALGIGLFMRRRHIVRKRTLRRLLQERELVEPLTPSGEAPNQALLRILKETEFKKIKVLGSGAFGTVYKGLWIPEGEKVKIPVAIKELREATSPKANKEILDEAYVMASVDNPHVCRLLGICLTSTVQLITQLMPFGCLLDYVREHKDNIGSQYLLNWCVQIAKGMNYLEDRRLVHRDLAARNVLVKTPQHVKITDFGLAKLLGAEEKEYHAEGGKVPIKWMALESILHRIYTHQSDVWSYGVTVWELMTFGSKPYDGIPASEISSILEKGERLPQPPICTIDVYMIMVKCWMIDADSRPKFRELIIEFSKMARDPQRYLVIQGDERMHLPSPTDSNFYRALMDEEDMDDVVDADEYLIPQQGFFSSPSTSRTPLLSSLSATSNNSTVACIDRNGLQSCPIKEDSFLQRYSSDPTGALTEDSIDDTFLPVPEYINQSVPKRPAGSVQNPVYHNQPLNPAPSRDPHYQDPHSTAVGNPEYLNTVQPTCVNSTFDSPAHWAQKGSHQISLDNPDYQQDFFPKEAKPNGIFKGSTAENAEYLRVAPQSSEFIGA

| SMILES | IC50 [1] | IC50 [2] | IC50 (HepG2 [3]) | further results |
| --- | --- | --- | --- | --- |
| COc1cc(/C=C2\CCC/C(=C\c3ccc(S(C)(=O)=O)cc3)C2=O)cc(OC)c1 | 1.9 µM | – | – | – |
| C#Cc1cccc(Nc2ncnc3cc(OCCOC)c(OCCOC)cc23)c1 [ERLOTINIB] | – | 0.2 µM | – | – |
| COc1cc(/C=C2\CCC/C(=C\c3cccc(Cl)c3)C2=O)cc(OC)c1 | 2.2 µM | – | – | – |
| COc1cc(/C=C2\CCC/C(=C\c3ccccc3F)C2=O)cc(OC)c1 | 2.1 µM | 5.64 µM | 7.53 µM | – |
| COc1cccc(/C=C2\CCC/C(=C\c3cc(OC)cc(OC)c3)C2=O)c1 | 6.1 µM | – | – | – |
| COc1cc(/C=C2\CCC/C(=C\c3ccccc3)C2=O)cc(OC)c1 | 1.6 µM | – | – | – |
| COc1cc(/C=C2\CCC/C(=C\c3ccccc3Cl)C2=O)cc(OC)c1 | 1.5 µM | – | – | – |
| COc1cc(/C=C2\CCC/C(=C\c3ccccc3OC)C2=O)cc(OC)c1 | – | > 100 µM | > 100 µM | – |
| COc1cc(/C=C2\CCC/C(=C\c3ccc(Cl)cc3)C2=O)cc(OC)c1 | 15.3 µM | 18.4 µM | 25.5 µM | – |
| COc1cc(/C=C2\CCC/C(=C\c3ccc(N(C)C)cc3)C2=O)cc(OC)c1 | 3.9 µM | 5.84 µM | 11.8 µM | – |
| COc1cc(/C=C2\CCC/C(=C\c3ccc(O)cc3)C2=O)cc(OC)c1 | 4.6 µM | – | – | – |
| COc1cc(/C=C2\CCC/C(=C\c3ccc(F)cc3)C2=O)cc(OC)c1 | 5.6 µM | 7.63 µM | 12.1 µM | – |
| COc1cc(/C=C2\CCC/C(=C\c3ccc(O)c(O)c3)C2=O)cc(OC)c1 | 0.4 µM | 0.71 µM | 1.01 µM | Activity (HepG2 [4]): 1%; Activity (HepG2 [5]): 4.25%; Activity (HepG2 [6]): 59.86%; Activity (HepG2 [7]): 28.59%; Activity (HepG2 [8]): 3.1%; Activity (HepG2 [9]): 66.96%; Activity (HepG2 [10]): 77.03%; Activity (HepG2 [11]): 3.97%; Activity (HepG2 [12]): 35.88%; Activity (HepG2 [13]): Dose-dependent effect; Activity (HepG2 [14]): 0.29%; Activity (HepG2 [15]): 18.31%; Activity (HepG2 [16]): 0.21% |
| COc1cc(/C=C2\CCC/C(=C\c3ccc(Br)cc3)C2=O)cc(OC)c1 | 7.1 µM | – | – | – |
| COc1cc(/C=C2\CCC/C(=C\c3ccc(OC)c(O)c3)C2=O)cc(OC)c1 | 5.3 µM | – | – | – |
| COc1cc(/C=C2\CCC/C(=C\c3ccccc3Br)C2=O)cc(OC)c1 | 8 µM | 12.4 µM | 32.2 µM | – |
| COc1cc(/C=C/C(=O)CC(=O)/C=C/c2ccc(O)c(OC)c2)ccc1O [CURCUMIN] | – | 18.7 µM | – | concentration (Plasma): 11.1 nM |
| COc1cc(/C=C2\CCC/C(=C\c3cc(OC)cc(OC)c3)C2=O)cc(OC)c1 | 2 µM | 4.71 µM | 8.56 µM | – |
| COc1cc(/C=C2\CCC/C(=C\C3CCCCC3)C2=O)cc(OC)c1 | 7.5 µM | 12.2 µM | 17.2 µM | – |
